Broadly, the CC50 is the concentration that lowers cell viability or growth by half. A low value points to greater toxicity to the cells. By IC50 is commonly meant the midpoint of a concentration-inhibition curve.

Series [1] is described as follows: Selectivity index, ratio of CC50 for human Huh7.5.1 cells to IC50 for HCV JFH1 infected in human Huh7.5.1 cells. It is filed as toxicity, cell-based. The conditions noted are these: for selectivity ratio: Huh7.5.1 cells, HCV JFH1-infected Huh7.5.1 cells, read-out: Ratio CC50/IC50.
Series [2] is described as follows: (§1) Cytotoxicity against human Huh7.5.1 cells after 72 hrs by ATPlite assay. It is filed as cell-based. To be noted: Huh7.5.1 cells. The method, boiled down:
(§2)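 Compounds in DMSO added to cells at a range of concentrations. ATP measured by ATPlite after 72 h. DMSO held at 0.5% final in all wells, including controls. Triplicate per concentration. CC50 obtained by log-transforming doses and fitting a variable-slope four-parameter regression.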
(In general: In ATP-based viability assays light output follows the ATP content of the culture.)

A further series concerns Hepatitis C virus. Kind of series: Antiviral activity against HCV JFH-1 infected in human Huh7.5.1 cells assessed as reduction in NS3/NS5A expression by Western blot analysis. It is filed as functional, organism-based, Hepacivirus hominis. The method, boiled down: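 Huh7.5.1 human hepatoma cells infected with HCV (JFH-1) at MOI 0.05 for 5 h; inoculum then replaced with fresh medium containing compound, three concentrations each. DMSO solvent control ≤0.5% final. Lysates run on SDS-PAGE and Western blotted for NS3 and NS5A, reprobed for actin as loading control. IC50 estimated from pixel intensity of viral protein bands.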
Background: In western blotting, separated proteins are transferred to a membrane and probed.

The subject of a further series is Huh7.5.1. The series is described as §1. The class given is cell-based. The conditions noted are these: huh7.5.1, 72 h. Summed up:
as §2

Where [3] appears, read: Hepatitis C virus, JFH-1, Huh-7.5.1.

Some results are limits rather than exact numbers.

Regarding `C=CCc1cc(OC)c2c(c1)O[C@H](c1cc(OC)c(OC)c(OC)c1)[C@@H](C)O2`, the selectivity ratio in series [1] was 1.21. Besides, the CC50 at 72 h in series [2] is 36.2 µM. Also, the IC50 in the series on Hepatitis C virus (setting [3]) was found to be 30 µM.
Consider SILYMARIN, for which the “Ratio CC50/IC50” value in series [1] is on record as 1.25. For the same compound, in the series on Huh7.5.1, the midpoint of cytotoxicity, the CC50, lay at 100 µM. In the series on Hepatitis C virus, the IC50 was 80 µM.
For `COc1cc([C@H]2Oc3cc(/C=C/CO)cc(OC)c3O[C@@H]2CO)cc(OC)c1O`, the selectivity ratio in series [1] is 2.32. Besides, the midpoint of cytotoxicity in series [2], the CC50 at 72 h, lay at 464 µM. The IC50 with Hepatitis C virus (setting [3]) is 200 µM.
On to `COc1cc(C2Oc3cc([C@H]4Oc5cc(O)cc(O)c5C(=O)[C@@H]4O)ccc3OC2CO)ccc1O` (stereo not given in full) [SILIBININ], for which, in series [1], the selectivity ratio came out at 1.33. Further, in series [2], the midpoint of cytotoxicity, the CC50 at 72 h, lay at 80 µM. Also, the 50% inhibitory concentration (IC50) in the series with Hepatitis C virus (setting [3]) was 60 µM.
For `C=CCc1cc(OC)c2c(c1)O[C@H](c1ccc3c(c1)OCO3)[C@@H](C)O2`, in that order: over 6.25, over 125 µM and 20 µM.
For the compound `COc1cc([C@H]2Oc3cc(/C=C/CO)cc(OC)c3O[C@@H]2C)cc(OC)c1OC`, the selectivity ratio in series [1] worked out at 2.57. The compound also yielded a CC50 at 72 h in series [2] of 129 µM. Also, in the series with Hepatitis C virus (setting [3]), the half-maximal inhibitory concentration (IC50) is 50 µM.
`COc1cc([C@H]2Oc3cc([C@H]4Oc5cc(O)cc(O)c5C(=O)[C@@H]4O)ccc3O[C@@H]2CO)ccc1O` [SILYBIN A]: the selectivity ratio in series [1] came to 1.6. For the same compound, the CC50 at 72 h in series [2] worked out at 80 µM. The IC50 in the series with Hepatitis C virus (setting [3]) was 50 µM.
Turning to `COc1cc([C@@H]2Oc3cc([C@H]4Oc5cc(O)cc(O)c5C(=O)[C@@H]4O)ccc3O[C@H]2CO)ccc1O` [SILYBIN B], the selectivity ratio in series [1] was 1.37. In series [2], this compound registered a cytotoxic concentration (CC50) at 72 h of 68.7 µM. Also, in the series with Hepatitis C virus (setting [3]), the IC50 was determined as 50 µM.
In the case of `COc1cc([C@H]2Oc3cccc(OC)c3O[C@@H]2C)cc(OC)c1OC`, the selectivity ratio in series [1] stood at 1.25. This compound also yielded a cytotoxic concentration (CC50) at 72 h in series [2] of 50.2 µM. Besides, the IC50 with Hepatitis C virus (setting [3]) worked out at 40 µM.
Take `COc1cc([C@H]2Oc3cc(/C=C/C=O)cc(OC)c3O[C@@H]2C)cc(OC)c1OC`: the selectivity ratio in series [1] was 1.91. In addition, the CC50 at 72 h in series [2] is 47.6 µM. Moreover, the IC50 in the series on Hepatitis C virus (setting [3]) is 25 µM.

For the origin of these results see ChEMBL document CHEMBL4382252, “1,4-Benzodioxane Lignans: An Efficient, Asymmetric Synthesis of Flavonolignans and Study of Neolignan Cytotoxicity and Antiviral Profiles” (J Nat Prod, 2018).
